TRPC4 act – activators of mouse TRPC4 channel; HEK293 TRPC4beta/mu-opioid, Fluo4 calcium fluorescence; stronger effect = higher value; B-score at 10 µM; 310,000 tested, 0.49% active; Q9QUQ5;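 active = B-score above 5 SD of library B-scores, and initial fluorescence ratio not above library mean plus 5 SD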;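 also: positive B-score marks a calcium rise read as TRPC4 activation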
Target sequence (Q9QUQ5 whole entry, looked up): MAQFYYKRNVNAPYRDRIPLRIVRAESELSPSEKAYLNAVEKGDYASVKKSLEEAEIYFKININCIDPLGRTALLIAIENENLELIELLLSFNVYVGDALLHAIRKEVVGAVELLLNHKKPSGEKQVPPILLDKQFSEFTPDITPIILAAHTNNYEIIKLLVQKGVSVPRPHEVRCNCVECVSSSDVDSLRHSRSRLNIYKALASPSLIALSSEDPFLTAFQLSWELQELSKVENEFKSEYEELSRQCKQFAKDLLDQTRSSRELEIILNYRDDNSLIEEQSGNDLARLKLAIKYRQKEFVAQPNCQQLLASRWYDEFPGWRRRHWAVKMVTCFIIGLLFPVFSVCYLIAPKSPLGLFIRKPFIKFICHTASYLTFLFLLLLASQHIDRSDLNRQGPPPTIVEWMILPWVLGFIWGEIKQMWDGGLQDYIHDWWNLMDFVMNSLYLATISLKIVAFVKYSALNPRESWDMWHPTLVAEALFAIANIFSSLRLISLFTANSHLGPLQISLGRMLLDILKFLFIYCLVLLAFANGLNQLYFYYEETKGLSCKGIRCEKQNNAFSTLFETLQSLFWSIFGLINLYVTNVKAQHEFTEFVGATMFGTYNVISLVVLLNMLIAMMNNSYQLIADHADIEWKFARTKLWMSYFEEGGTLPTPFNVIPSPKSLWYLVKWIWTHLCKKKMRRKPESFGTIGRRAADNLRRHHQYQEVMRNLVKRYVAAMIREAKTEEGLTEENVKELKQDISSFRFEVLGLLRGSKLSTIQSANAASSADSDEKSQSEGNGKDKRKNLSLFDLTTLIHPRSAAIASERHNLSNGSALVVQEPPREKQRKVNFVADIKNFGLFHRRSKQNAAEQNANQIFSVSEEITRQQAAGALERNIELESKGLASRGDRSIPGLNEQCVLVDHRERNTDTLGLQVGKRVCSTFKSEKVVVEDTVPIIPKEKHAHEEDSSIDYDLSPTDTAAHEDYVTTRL
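System: HEK293 cells stably co-expressing mouse TRPC4beta and mu-opioid receptor; Schedule: Fluo4 dye loading 45 min at room temperature, 110 s recording; Detection: Fluo4 fluorescence, kinetic; Evaluation: B-scored integrated calcium fluorescence ratio; Controls: buffer (low) and maximal DAMGO (high).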
TRPC4 PAM – allosterically enhances the mouse TRPC4 cation channel; Q9QUQ5; HEK293 TRPC4beta/mu-opioid, DAMGO EC20, Fluo-4 Ca2+ flux; stronger effect = higher value; B-score at 10 µM; 310,000 tested, 0.42% active;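 active = B-score of calcium response area above 5 SD of library B-scores, with initial fluorescence ratio within 5 SD of library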
TRPC4 block – inhibitors of mouse TRPC4 channel; Q9QUQ5; AID 2247; 300,000 tested, 0.39% active; B-score at 10 µM; HEK293 TRPC4beta/mu-opioid, DAMGO-evoked Fluo4 calcium flux; stronger effect = lower value;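 active = B-score over 3 SD under the library average, no early fluorescence shift, positive overall ratio signal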
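Assay system – HEK293 line stably carrying TRPC4beta and mu-opioid receptor · Doses – single dose · Detection – Fluo4 calcium-dye fluorescence, kinetic read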
TRPC6 activator – activators of mouse TRPC6 channel; Q61143; HEK293-TRPC6 membrane potential dye fluorescence; stronger effect = higher value; B-score at 10 µM; 310,000 tested, 0.13% active; AID 2550;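 active = B-score of the integrated fluorescence ratio above library mean plus 3 SD, and starting fluorescence ratio within library mean plus 5 SD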;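 also: higher score means more depolarization so channel activation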
TRPC6 inh – inhibitors of mouse TRPC6 channel | Q61143 | HEK293-TRPC6, membrane potential dye, ACh-evoked depolarization; stronger effect = lower value | B-score at 10 µM | 310,000 tested, 1.1% active | AID 2553;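 active = B-score under library mean minus 3 SD, initial fluorescence not abnormally high, positive integrated signal ratio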;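 also: B-score derived from integrated fluorescence ratio over the kinetic read; more negative B-score means stronger inhibition of depolarization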
TRPC4 spec 2 – mouse TRPC4 off-target activity of TRPC6 inhibitors, second screen | inhibition, % at 10 µM | 920 tested, 42% active | shares compounds with TRPC6 inh | HEK293 TRPC4/MOR, membrane potential dye fluorescence; channel activated by saturating DAMGO dose;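 active = compounds whose fluorescence signal differed from control wells by over 3 SD, either direction, in both duplicate plates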
TRPC4 spec – tests whether TRPC6 inhibitors also affect mouse TRPC4; shares compounds with TRPC6 inh; HEK293 TRPC4/mu-opioid, membrane potential fluorescence; activity change, negative = inhibition, % at 10 µM; 920 tested, 61% active; AID 2777;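 active = rise or fall in signal beyond 3 SD of buffer-only wells in both replicate plates, either sign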;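 also: integrated kinetic ratio of fluorescence range over baseline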
HEK293 MPD ctr 2-1 – second check of TRPC6 inhibitor effects in parental HEK293 cells; shares compounds with TRPC6 inh; parental HEK293 membrane potential dye fluorescence; maximal acetylcholine challenge after compound addition; signal change vs control, % at 10 µM; 920 tested, 31% active;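 active = membrane potential signal moving either way by over 3 SD of the maximum-effect control, in both duplicate plates, meaning non-specific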
HEK293 MPD ctr-1 – counter-screen for TRPC6 inhibitors: effect in parental HEK293 cells. shares compounds with TRPC6 inh. parental HEK293 membrane potential dye fluorescence. membrane potential signal change, % at 10 µM. 920 tested, 60% active. AID 2780;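 active = membrane potential signal shifting up or down by more than 3 SD of buffer-only wells, on both duplicate plates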
HEK293 MPD ctr-2 – counter-screen for TRPC6 modulators: effect in parental HEK293 cells | membrane potential dye fluorescence | 2,400 tested, 51% active | membrane potential signal change, % at 10 µM | AID 488924 | shares compounds with TRPC6 inh;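 active = membrane potential signal moves up or down beyond 5 SD from buffer-only wells, on both duplicate plates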
HEK293 MPD ctr 2-2 – second check of TRPC6 modulator effects in parental HEK293 cells; shares compounds with TRPC6 inh; membrane potential dye fluorescence; after compound, maximal acetylcholine stimulation; inhibition, % at 10 µM; 2,400 tested, 14% active; AID 488926;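 active = membrane potential signal drops by more than 5 SD from the mean control signal, in both duplicate plates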
TRPC4 ctr mod – tests whether TRPC6 modulators also affect mouse TRPC4. AID 488927. HEK293 TRPC4/mu-opioid, membrane potential fluorescence. shares compounds with TRPC6 inh. 2,400 tested, 69% active. percent change from control (negative = decrease, positive = increase), % at 10 µM;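 active = membrane potential signal moved up or down beyond 5 SD of buffer control wells, in both duplicate plates, actives on both sides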
TRPC4/MOR inh 2 – second selectivity test of TRPC6 modulators against mouse TRPC4; 2,400 tested, 55% active; HEK293 TRPC4/mu-opioid, membrane potential dye fluorescence; stimulated with maximal-effect DAMGO; inhibition, % at 10 µM; shares compounds with TRPC6 inh; AID 488928;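 active = drop in membrane potential signal beyond 5 SD of the control wells in both duplicate plates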;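 also: TRPC4 counter screen for TRPC6 hits run under conditions tuned for TRPC6 not TRPC4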
TRPC6 inh conf – mouse TRPC6 inhibitor confirmation; shares compounds with TRPC6 inh; HEK293-TRPC6, membrane potential dye, ACh-evoked depolarization; 3,300 tested, 43% active; inhibition, % at 10 µM;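 active = fluorescence ratio falls more than 5 SD below the full-stimulation control mean, in both duplicate runs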;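 also: integrated fluorescence ratio of peak minus minimum over baseline after agonist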
TRPC6 act conf – mouse TRPC6 activator confirmation; activation, % at 10 µM; 2,800 tested, 11% active; HEK293-TRPC6 membrane potential dye fluorescence, FDSS; AID 488961; shares compounds with TRPC6 inh;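 active = ratio signal rise beyond 5 SD above unstimulated control wells' mean, seen in both duplicate runs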
Of the large screens only hits and unclear results are named; the others gave an inactive call (follow-up assays come after a bar, where shown). Rows were chosen to be rich in hits. Some 2.3% of all compounds tested hit in one or more screens of this group.

CCCCOC(=O)C[N+](C)(C)CCOC1CC2CCC1(C)C2(C)C (stereo not given)	TRPC6 inh -5.2 | HEK293 MPD ctr-2 99% | HEK293 MPD ctr 2-2 inactive | TRPC4 ctr mod 23% | TRPC4/MOR inh 2 inactive | TRPC6 inh conf 38%
COc1ccc(S(=O)(=O)N2CCC(C(=O)Nc3ccc(S(=O)(=O)N4CCCC4)cc3)CC2)cc1OC	TRPC6 inh -5.4 | HEK293 MPD ctr-2 inactive | HEK293 MPD ctr 2-2 inactive | TRPC4 ctr mod inactive | TRPC4/MOR inh 2 inactive | TRPC6 inh conf inactive | TRPC6 act conf inactive
C/C(N)=C(/C#N)C(=O)COC(=O)c1ccncc1	none
COc1ccc(C2=NCCc3cc(OC)c(OC)cc32)cc1OC	TRPC6 inh -7.4 | HEK293 MPD ctr-2 -410% | HEK293 MPD ctr 2-2 inactive | TRPC4 ctr mod -70% | TRPC4/MOR inh 2 62% | TRPC6 inh conf 63% | TRPC6 act conf inactive
CCOC(=O)c1[nH]ncc1CN1CCCC(C(=O)c2cccc3ccccc23)C1 (stereo not given)	none
Cc1c(OCC(=O)N(C)C)ccc2c3c(c(=O)oc12)CCCCC3	TRPC6 inh -11 | TRPC4 spec 2 inactive | TRPC4 spec inactive | HEK293 MPD ctr 2-1 inactive | HEK293 MPD ctr-1 -0.2% | TRPC6 inh conf inactive | TRPC6 act conf inactive
Cc1nc(S(=O)(=O)N2CCN(C3c4ccccc4-c4ccccc43)CC2)cn1C	none
C=CCC1(N(C(C)=O)c2ccccc2C)CCCCC1	TRPC6 inh -9.38 | TRPC4 spec 2 inactive | TRPC4 spec -0.4% | HEK293 MPD ctr 2-1 inactive | HEK293 MPD ctr-1 0.5% | TRPC6 inh conf inactive | TRPC6 act conf inactive
Cc1ccc2nc3c(cc(C(=O)NCc4ccco4)c(=N)n3C3CCCC3)c(=O)n2c1	none
CCc1ccc(C(C(=O)NCc2ccc(F)cc2)N(C(=O)c2csnn2)C2CC2)cc1 (stereo not given)	none
CCOc1ccc2nc(C)cc(Nc3ccc(N4CCOCC4)cc3)c2c1	none
COCCNc1c(-c2cc3ccc(C)c(C)c3[nH]c2=O)nc2ccccn12	TRPC6 inh -5.1 | HEK293 MPD ctr-2 inactive | HEK293 MPD ctr 2-2 inactive | TRPC4 ctr mod inactive | TRPC4/MOR inh 2 inactive | TRPC6 inh conf inactive | TRPC6 act conf inactive
COc1ccc(N2CCN(CC(O)COc3ccc(C)c(C)c3)CC2)cc1 (stereo not given)	TRPC6 inh -6.1 | HEK293 MPD ctr-2 inactive | HEK293 MPD ctr 2-2 inactive | TRPC4 ctr mod inactive | TRPC4/MOR inh 2 48% | TRPC6 inh conf inactive | TRPC6 act conf inactive
N=c1c(C(=O)NCC2CCCO2)cc2c(=O)n3ccccc3nc2n1C1CCCCC1 (stereo not given)	TRPC6 inh -5.43 | HEK293 MPD ctr-2 -100.0% | HEK293 MPD ctr 2-2 inactive | TRPC4 ctr mod -23.5% | TRPC4/MOR inh 2 inactive | TRPC6 inh conf inactive | TRPC6 act conf inactive
CCCOc1ccc(N2C(=O)CC(N(CCc3ccc(OC)cc3)C(=O)/C=C/C(=O)O)C2=O)cc1 (stereo not given)	TRPC6 inh -10.1 | TRPC4 spec 2 inactive | TRPC4 spec inactive | HEK293 MPD ctr 2-1 inactive | HEK293 MPD ctr-1 inactive | TRPC6 inh conf inactive | TRPC6 act conf inactive
CCN1CCCc2cc(CN(CCN3CCOCC3)C(=O)Nc3ccc(C)c(C)c3)ccc21	TRPC6 inh -5 | HEK293 MPD ctr-2 inactive | HEK293 MPD ctr 2-2 inactive | TRPC4 ctr mod inactive | TRPC4/MOR inh 2 41% | TRPC6 inh conf inactive | TRPC6 act conf inactive
O=C(COC(=O)c1ccc(S(=O)(=O)C(F)F)cc1)NC(=O)NC1CCCCC1	none
CCCCN1CCc2c1nc1ccc(Br)cc1c2N	TRPC6 inh -6.3 | HEK293 MPD ctr-2 -132% | HEK293 MPD ctr 2-2 98% | TRPC4 ctr mod -37% | TRPC4/MOR inh 2 93% | TRPC6 inh conf 88% | TRPC6 act conf inactive
CCCC(=O)Nc1cccc2c1CCCC2	none
CSc1nc(SCCN(C)C)c2c3c(sc2n1)COC(C)(C)C3	none
Cc1ccc([N+](=O)[O-])cc1NC(=O)CSc1nncn1-c1ccccn1	none
O=C1CSC(c2c(F)cccc2Cl)N1c1cccc(F)c1 (stereo not given)	TRPC6 inh -5.1 | HEK293 MPD ctr-2 inactive | HEK293 MPD ctr 2-2 inactive | TRPC4 ctr mod 12.0% | TRPC4/MOR inh 2 inactive | TRPC6 inh conf inactive | TRPC6 act conf inactive
CC(=O)OCCc1c2ccccc2c(CCCN(C)C)c2ccccc12	TRPC6 inh -6.11 | HEK293 MPD ctr-2 -87.0% | HEK293 MPD ctr 2-2 inactive | TRPC4 ctr mod -18.0% | TRPC4/MOR inh 2 67.0% | TRPC6 inh conf 48.0% | TRPC6 act conf inactive
O=C(CNC(=O)c1ccc2c(c1)S(=O)(=O)N=C1CCCCCN12)Nc1ccc(F)c(F)c1	none
CN1CCN(c2ncnc3sc(-c4ccccc4)cc23)CC1	TRPC6 inh -6.2 | HEK293 MPD ctr-2 inactive | HEK293 MPD ctr 2-2 inactive | TRPC4 ctr mod inactive | TRPC4/MOR inh 2 38% | TRPC6 inh conf inactive | TRPC6 act conf inactive
CC(=O)Oc1cc2oc(=O)cc(C)c2cc1Cl	none
O=C(/C=C\c1ccccc1OC(=O)c1ccccc1F)c1cc2ccccc2o1	TRPC6 inh -7.1 | TRPC4 spec 2 inactive | TRPC4 spec inactive | HEK293 MPD ctr 2-1 inactive | HEK293 MPD ctr-1 inactive | TRPC6 inh conf inactive | TRPC6 act conf inactive

Bioassay records deposited in PubChem BioAssay by Johns Hopkins Ion Channel Center.
